Test [1] relates to Radical scavenging activity. Description: Antioxidant activity assessed as DPPH radical scavenging activity. In kind it is functional. Summed up:
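Test sample at 20 µM final mixed with DPPH (0.1 mM); stood 0.5 h at 25 °C, then absorbance read at 517 nm. Activity expressed as decrease of absorbance: DPPH blank minus (DPPH + sample) plus sample-only absorbance.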
In general terms: DPPH is a stable violet radical that fades when it is reduced.

A short description of test [2]: Antioxidant activity assessed as AAPH radical scavenging activity after 3 hrs. In kind it is functional. Put shortly:
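Ethyl linoleate (50 mM) oxidized with AAPH (10 mM) in 0.3 M Tween 20/0.05 M phosphate buffer (pH 7.4) micelles; test sample 0.10 mM final (from DMSO stock). Incubation 37 °C, dark, with shaking, 3 h. Aliquot quenched into methanolic trolox; ethyl linoleate hydroperoxide quantified by reverse-phase HPLC at 234 nm from a peak-area calibration equation.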

The structures appear in SMILES notation. Activity calls are given as the source filed them. No cut-off for these calls is given here.

With `COc1cc(C[C@H]2COC[C@@H]2Cc2ccc(O)c(OC)c2)ccc1O`, the outcome in test [1] and in test [2] was Active.
On to `COc1cc([C@@H]2c3cc(O)c(OC)cc3C[C@H]3COC[C@H]32)ccc1O`, for which the result in test [1] and in test [2] was Active.
As for `COc1cc(C(O)[C@H]2COC[C@@H]2[C@@H](O)c2ccc(O)c(OC)c2)ccc1O` (single isomer, unassigned), the result in test [1] and in test [2] was Active.
Regarding `COc1cc(C[C@H]2COC(=O)[C@@H]2Cc2ccc(O)c(OC)c2)ccc1O`, the outcome in test [1] and in test [2] was Active.
`COc1cc(C[C@H]2COC[C@@H]2C(=O)c2ccc(O)c(OC)c2)ccc1O`: the outcome in test [1] and in test [2] was Active.
`COc1cc([C@@H](O)[C@H]2COC[C@@H]2[C@H](O)c2ccc(O)c(OC)c2)ccc1O`: the result in test [1] and in test [2] was Active.
On to `COc1cc(C[C@H]2COC[C@@H]2[C@@H](O)c2ccc(O)c(OC)c2)ccc1O`, for which the outcome in test [1] and in test [2] was Active.
In the case of `COc1cc(C[C@H]2COC[C@@H]2[C@H](O)c2ccc(O)c(OC)c2)ccc1O`, the outcome in test [1] and in test [2] was Active.

(Values after ChEMBL document CHEMBL1148990, “Effect of benzylic oxygen on the antioxidant activity of phenolic lignans” (J Nat Prod, 2005).)
